From the array DNA melting data of Ke et al. (doi:10.1101/2024.01.08.574731) come the findings set out here.

A short description of data set [1]: folding enthalpy; higher = less favourable; fluorescence melt of hairpins on a sequencing array, two-state fit. As to conditions: sodium 0.088 M. The procedure, abridged:
(§1)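 Bootstrapped two-state fits yielded melting temperature and folding enthalpy for library hairpins. Cy3 fluorescence, with annealed Cy3 and quencher oligos, was imaged on a sequenced MiSeq flow cell in 50 mM Na-HEPES pH 8.0, 25 mM NaCl in 2.5 °C steps up to 60 °C, and normalised to pre-quench Cy3 and to control constructs. Four replicates were combined by inverse variance, and fitted temperatures were raised by 9.35 °C to match UV melts.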

The nature of data set [2]: melting temperature; fluorescence melt of hairpins on a sequencing array, two-state fit, raised by 9.35 °C to match UV melts. As to conditions: sodium 0.088 M. The procedure, abridged:
as §1

Regarding GCTTTGGCGAAAGCCAGC (((..(((....)))))), the folding enthalpy in data set [1] is -10.1 kcal/mol. Moreover, in data set [2], the Tm came to 38.2 °C.
GCTTTGGGAAACCAAGGC ((.((((....)))).)): in data set [1], the folding enthalpy is -29.7 kcal/mol. The Tm in data set [2] is 47.8 °C.
The like results for GCTTTTACGAAAGTAAGC (((..(((....)))))) were, in that order, -14.7 kcal/mol and 33.2 °C.
The like results for GCTTTTCGAAAGAACAGC (((.(((....))).))) were, in that order, -31.8 kcal/mol and 42.8 °C.
GGAAAACGAAAGTTCTCC (((.(((....))).))): in data set [1], the folding enthalpy is -24.8 kcal/mol. For the same sequence, in data set [2], the Tm came to 35.7 °C.
The like results for GGAAAACGAAAGTTTCC (((.(((....)))))) were, in that order, -21.7 kcal/mol and 44.1 °C.
On the same counts, the results for GGAAAAGCGAAAGCTTCC (((..(((....)))))) are -15.1 kcal/mol and 40.5 °C.
As to GGAAAAGGAAACTTTTCC (((((((....))))))), the folding enthalpy in data set [1] was -39.6 kcal/mol. Besides, the Tm in data set [2] came out at 52.7 °C.
Turning to GGAAACGAAAGTTGTTCC ((((((....)))..))), the folding enthalpy in data set [1] is -9.91 kcal/mol. Moreover, in data set [2], the Tm worked out at 24.9 °C.
On the same counts, the results for GGAAACGAAAGTTTTCC ((((((....))).))) are -20.4 kcal/mol and 46.2 °C.
For the sequence GGAAACGGAAACATTTCC (((((.(....).))))), in data set [1], the folding enthalpy was -28.4 kcal/mol. For the same sequence, in data set [2], the Tm is 31.3 °C.
The like results for GGAAACGGAAACGTTTTC (.(((((....))))).) were, in that order, -28.3 kcal/mol and 46.8 °C.
The like results for GGAAACTCGAAAGAGTCC (((..(((....)))))) were, in that order, -14.3 kcal/mol and 33.8 °C.
Regarding GGAAAGAAATTTCC (((((....))))), in data set [1], the folding enthalpy is -18.9 kcal/mol. Further, the Tm in data set [2] amounted to 29.5 °C.
On the same counts, the results for GGAAAGCGAAAGCTATCC (((.(((....))).))) are -25.2 kcal/mol and 47.2 °C.
On the same counts, the results for GGAAAGGGAAACCTTTTC (.(((((....))))).) are -24.3 kcal/mol and 37.6 °C.
Turning to GGAAATCGAAAGATATCC (((.(((....))).))), the folding enthalpy in data set [1] is -26.2 kcal/mol. Further, the Tm in data set [2] came to 37.8 °C.
The like results for GGAAATCGAAAGATCTCC (((.(((....))).))) were, in that order, -26.1 kcal/mol and 34.9 °C.
The like results for GGAAATCGAAAGATTCC (((.(((....)))))) were, in that order, -20.9 kcal/mol and 40.4 °C.
The like results for GGAAATTCGAAAGAATCC (((..(((....)))))) were, in that order, -9.79 kcal/mol and 26 °C.
In the case of GGAACAGAAATGTTCC ((((((....)))))), the folding enthalpy in data set [1] is -39 kcal/mol. Moreover, the Tm in data set [2] was 54.9 °C.
On the same counts, the results for GGAACAGGAAACTGCTCC (((.(((....))).))) are -31.1 kcal/mol and 40.8 °C.
On the same counts, the results for GGAACCGAAAGGTAGTCC ((((((....)))..))) are -12 kcal/mol and 29.8 °C.
On the same counts, the results for GGAACCGAAAGGTATTCC ((((((....)))..))) are -13.3 kcal/mol and 33.8 °C.
Consider GGAACCGAAAGGTTCTCC ((((((....)))..))), for which the folding enthalpy in data set [1] was -10.8 kcal/mol. In addition, the Tm in data set [2] worked out at 51.9 °C.
Regarding GGAACCTCGAAAGAGTCC (((..(((....)))))), the folding enthalpy in data set [1] was -11.3 kcal/mol. The Tm in data set [2] amounted to 27 °C.
On the same counts, the results for GGAACGCGAAAGCGTCC (((.(((....)))))) are -13.4 kcal/mol and 53.8 °C.
On the same counts, the results for GGAACGGGAAACTGTTCC (((((.(....).))))) are -42.4 kcal/mol and 53 °C.
The like results for GGAACTCGAAAGAGATCC (((.(((....))).))) were, in that order, -34.4 kcal/mol and 49.5 °C.
On to GGAACTCGAAAGAGTCC (((.(((....)))))), for which the folding enthalpy in data set [1] was -19.5 kcal/mol. In addition, the Tm in data set [2] is 49.2 °C.
The like results for GGAACTGCGAAAGCATCC (((..(((....)))))) were, in that order, -6.59 kcal/mol and 24.6 °C.
The like results for GGAACTGGAAACAGTTTC (.(((((....))))).) were, in that order, -27.7 kcal/mol and 46.2 °C.
The like results for GGAAGAACGAAAGTTTCC (((..(((....)))))) were, in that order, -14.9 kcal/mol and 33 °C.
For the sequence GGAAGACGAAAGTCATCC (((.(((....))).))), the folding enthalpy in data set [1] is -26 kcal/mol. Also, the Tm in data set [2] worked out at 48.7 °C.
GGAAGAGAAATCTTCC ((((((....)))))): the folding enthalpy in data set [1] is -24.1 kcal/mol. Moreover, the Tm in data set [2] stood at 47.7 °C.
The like results for GGAAGAGGAAACTCCTCC (((.(((....))).))) were, in that order, -13.9 kcal/mol and 28 °C.
Take GGAAGAGGAAACTCTTTC (.(((((....))))).): the folding enthalpy in data set [1] was -27 kcal/mol. In addition, the Tm in data set [2] stood at 37.3 °C.
